Data on seven molecules can be found in ChEMBL document CHEMBL1255364, “Delayed development of linezolid resistance in Staphylococcus aureus following exposure to low levels of antimicrobial agents” (2008).

Assay [1] deals with Staphylococcus aureus. As to the kind of experiment: Suppression of drug resistance development in Staphylococcus aureus RN4220 assessed as prolonged length of subculture to develop Linezolid resistance at 4 times MIC and 0.25 times IC50 after 25 days. The format is functional, organism-based. The method in brief:
(§1)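 Stationary-phase MHB cultures were exposed for 6 h to linezolid at 4× MIC, with secondary agent(s) at 0.25× IC50. IC50 was the concentration halving growth rate by culture absorbance. A 5 μl aliquot was transferred to fresh drug-free medium and the cycle repeated. […] Four runs were done, with days to resistance averaged to the nearest day.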

In assay [2] the test system is Staphylococcus aureus. As to the kind of experiment: Suppression of drug resistance development in recA-deficient Staphylococcus aureus KB103 assessed as prolonged length of subculture to develop Linezolid resistance at 4 times MIC and 0.25 times IC50 after 20 days. The assay is classed as functional, organism-based. The method in brief:
as §1

The test system of assay [3] is Staphylococcus aureus. As to the kind of experiment: Suppression of resistance related recombination in Staphylococcus aureus RN4220 at 0.25 times IC50 at 42 degC.
Assay [4] deals with Staphylococcus aureus. Nature of the assay: Suppression of drug resistance development in Staphylococcus aureus isolate EMRAS-15 assessed as prolonged length of subculture to develop Linezolid resistance at 4 times MIC and 0.25 times IC50 after 25 days. The assay is classed as functional, organism-based. The gist of the method:
as §1

Assay [5] has as its system Staphylococcus aureus. As to the kind of experiment: Suppression of drug resistance development in Staphylococcus aureus RN4220 assessed as assessed as prolonged length of subculture to develop Linezolid resistance at 0.25 times IC50.
In assay [6] the test system is Staphylococcus aureus. Nature of the assay: Antibacterial activity against Staphylococcus aureus KM50 after 18 to 24 hrs by broth microdilution method selected after 16 ug/ml drug exposure for 6 hrs by culture absorbance method. The assay is classed as functional. The gist of the method:
(§2)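 Broth microdilution in Mueller-Hinton broth per BSAC guidelines. MIC read as the lowest concentration completely inhibiting visible growth after 18 to 24 h at 37°C. Strains were linezolid-selected derivatives recovered from repeated 6-h linezolid exposure cycles.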
A general note: Dilution methods test growth across graded concentrations, often in twofold steps.

Assay [7] concerns Staphylococcus aureus. Nature of the assay: Antibacterial activity against Staphylococcus aureus KM187 after 18 to 24 hrs by broth microdilution method selected after 16 ug/ml drug exposure for 6 hrs by culture absorbance method. The format is functional. The method in brief:
as §2

Assay [8] concerns Staphylococcus aureus. As to the kind of experiment: Antibacterial activity against Staphylococcus aureus KM52 after 18 to 24 hrs by broth microdilution method selected after 16 ug/ml drug exposure for 6 hrs by culture absorbance method. The format is functional. The method in brief:
as §2

For assay [9], the system named is Staphylococcus aureus. As to the kind of experiment: Suppression of drug resistance development in LZD intermediate-resistant Staphylococcus aureus KM183 assessed as prolonged length of subculture to develop Linezolid resistance at 4 times MIC and 0.25 times IC50 after 8 days. The format is functional, organism-based. The gist of the method: as §1
Assay [10] deals with Staphylococcus aureus. Nature of the assay: Antibacterial activity against Staphylococcus aureus KM183 after 18 to 24 hrs by broth microdilution method selected after 16 ug/ml drug exposure for 6 hrs by culture absorbance method. The assay is classed as functional. The gist of the method: as §2
Assay [11] relates to Staphylococcus aureus. Nature of the assay: Antibacterial activity against Staphylococcus aureus KM51 after 18 to 24 hrs by broth microdilution method selected after 16 ug/ml drug exposure for 6 hrs by culture absorbance method. The assay is classed as functional. The gist of the method: as §2
Assay [12] has as its system Staphylococcus aureus. Nature of the assay: Antibacterial activity against Staphylococcus aureus KM53 after 18 to 24 hrs by broth microdilution method selected after 16 ug/ml drug exposure for 6 hrs by culture absorbance method. The format is functional. The method in brief: as §2
The test system of assay [13] is Staphylococcus aureus. As to the kind of experiment: Suppression of drug resistance development in Staphylococcus aureus RN4220 assessed as assessed as prolonged length of subculture to develop Linezolid resistance at 0.25 times MIC. The assay is classed as functional.

One may read the MIC as the lowest concentration that inhibits growth of the organism.

In brackets after ≈: the same amount, converted by molar mass. Activity calls are given as the source filed them. No cut-off for these calls is given here.

In the case of `CC(=O)O[C@H]1C[C@@]2(C)[C@@H](C[C@@H](O)[C@H]3[C@@]4(C)CC[C@@H](O)[C@@H](C)[C@@H]4CC[C@@]32C)/C1=C(\CCC=C(C)C)C(=O)O`, the outcome in assay [1], in assay [2] and in assay [4] was Active. Besides, in assay [3], the inhibition result was “Active”.

Take `CO[C@H]1/C=C/O[C@@]2(C)Oc3c(C)c(O)c4c(O)c(c(/C=N/N5CCN(C)CC5)c(O)c4c3C2=O)NC(=O)/C(C)=C\C=C\[C@H](C)[C@H](O)[C@@H](C)[C@@H](O)[C@@H](C)[C@H](OC(C)=O)[C@@H]1C`: the result in assay [1] and in [2] was Active. Besides, the inhibition result in assay [3] is “Active”.

For `O=C(O)c1cn(C2CC2)c2cc(N3CCNCC3)c(F)cc2c1=O` [CIPROFLOXACIN], the Time in [5] was determined as 14 days.

Consider `CC(=O)NC[C@H]1CN(c2ccc(N3CCOCC3)c(F)c2)C(=O)O1` [LINEZOLID], for which the MIC in assay [6] was found to be 32 µg/mL (≈ 94.9 µM); in assay [7] it was 32 µg/mL (≈ 94.9 µM); in assay [8] it was 32 µg/mL (≈ 94.9 µM); in [10], 16 µg/mL (≈ 47.4 µM); in assay [11], 32 µg/mL (≈ 94.9 µM); in [12], 32 µg/mL (≈ 94.9 µM). Also, the outcome in [2] and in assay [9] was Active.

Turning to `CO[C@@H]1[C@@H](OC(N)=O)[C@@H](O)[C@H](Oc2ccc3c(O)c(NC(=O)c4ccc(O)c(CC=C(C)C)c4)c(=O)oc3c2C)OC1(C)C` [NOVOBIOCIN], the Time in assay [5] is 14 days.

Turning to `CN(C)[C@@H]1C(O)=C(C(N)=O)C(=O)[C@@]2(O)C(O)=C3C(=O)c4c(O)cccc4[C@@](C)(O)[C@H]3C[C@@H]12` [TETRACYCLINE], the Time in assay [5] came to 14 days.

For GENTAMICIN, the TIME in assay [13] stood at 336 h.
